From ChEMBL document CHEMBL1139887, “Glycosides from the stem bark of Fraxinus sieboldiana” (J Nat Prod, 2007)

What was measured:
[1] = system: Liver microsomes; assay: Antioxidant activity in rat liver microsomes assessed as inhibition of ferrous-cystine-induced lipid peroxidation after 15 mins; type: functional, Microsome
Summary of the method: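 Microsomes from rat liver suspended in 100 mM Tris-HCl pH 7.4. Then 50 µM FeSO4 added and a further 15 min at 37 °C. Stopped with 20% TCA and spun. Supernatant heated with 0.67% TBA 10 min, read at 532 nm. Tested over several concentrations.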

[2] = Cytotoxicity against human BGC823 cells; type: cell-based; details: BGC-823
[3] = system: HCT-8; assay: Cytotoxicity against human HCT8 cells; type: cell-based
[4] = system: A549; assay: Cytotoxicity against human A549 cells; type: cell-based
[5] = Cytotoxicity against human Bel7402 cells; type: cell-based; details: Bel-7402
[6] = system: A2780; assay: Cytotoxicity against human A2780 cells; type: cell-based
[7] = system: Peritoneal macrophage cell; assay: Inhibition of LPS-induced TNFalpha secretion in C57BL/6J mouse peritoneal macrophages at 10 uM after 24 hrs; type: functional
Summary of the method: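 Macrophages from male C57BL6J mice, harvested 4 days after i.p. thioglycollate. Cells adhered 2 h, then 24 h at 37 °C with compound (10^-5 M final), LPS 1 µg/mL and 5% FCS. Supernatant put on L929 cells with actinomycin D 0.5 µg/mL for 20 h, then MTT 4 h, A570. Triplicate wells. Inhibition = (L−S)/(L−B)×100. Indomethacin reference.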

[8] = system: Peritoneal macrophage cell; assay: Inhibition of LPS-induced TNFalpha secretion in C57BL/6J mouse peritoneal macrophages after 24 hrs; type: functional, cell-based

IC50 [1] [µM]	Compound	IC50 [2] [µM]	IC50 [3] [µM]	IC50 [4] [µM]	IC50 [5] [µM]	IC50 [6] [µM]	inhibition at 10 µM [7] [%]	IC50 [8] [µM]
> 10	CC1=C[C@@H](C2=C(C)CC[C@H](O[C@@H]3O[C@H](CO)[C@@H](O)[C@H](O)[C@H]3O)C2(C)C)[C@@H](/C=C(/C)C(=O)O)OC1 [FRAXINUACIDOSIDE]	> 5	> 5	> 5	> 5	> 5		
> 10	COc1cc(O[C@@H]2O[C@H](CO)[C@@H](O)[C@H](O)[C@H]2O)ccc1O[C@@H]1O[C@H](CO)[C@@H](O)[C@H](O)[C@H]1O	> 5	> 5	> 5	> 5	> 5	16.3	
> 10	COc1cc(C(=O)OC[C@H]2O[C@@H](Oc3cc4ccc(=O)oc4cc3O)[C@H](O)[C@@H](O)[C@@H]2O)ccc1O[C@@H]1O[C@H](CO)[C@@H](O)[C@H](O)[C@H]1O	> 5	> 5	> 5	> 5	> 5	30.8	
> 10	COc1cc(O[C@@H]2O[C@H](CO)[C@@H](O)[C@H](O)[C@H]2O)cc(OC)c1O[C@@H]1O[C@H](CO)[C@@H](O)[C@H](O)[C@H]1O	> 5	> 5	> 5	> 5	> 5	25.2	
> 10	COc1cc([C@H](O)[C@@H](O)CO)cc(OC)c1O[C@@H]1O[C@H](CO)[C@@H](O)[C@H](O)[C@H]1O	> 5	> 5	> 5	> 5	> 5	28.2	
0.9	OC[C@@]1(O)CO[C@@H](OC[C@H]2O[C@@H](OCCc3ccc(O)c(O)c3)[C@H](O)[C@@H](O)[C@@H]2O)[C@@H]1O	> 5	> 5	> 5	> 5	> 5	28.8	
> 10	COc1cc(CCO[C@@H]2O[C@H](CO[C@@H]3OC[C@](O)(CO)[C@H]3O)[C@@H](O)[C@H](O)[C@H]2O)ccc1O	> 5	> 5	> 5	> 5	> 5	44.3	1.6
> 10	COc1cc([C@@H](O)[C@@H](O)CO)cc(OC)c1O[C@@H]1O[C@H](CO)[C@@H](O)[C@H](O)[C@H]1O	> 5	> 5	> 5	> 5	> 5	26.6	
	COc1ccc2c(c1)c(CC(=O)O)c(C)n2C(=O)c1ccc(Cl)cc1 [INDOMETHACIN]						33.2	
	O=C(/C=C/c1ccc(O)c(O)c1)OC[C@H]1O[C@H]2OC[C@H](c3ccc(O)c(O)c3)O[C@@H]2[C@@H](O)[C@@H]1O [PLANTASIOSIDE]		3.4					
> 10	COc1cc([C@@H](O)[C@H](O)CO)cc(OC)c1O[C@@H]1O[C@H](CO)[C@@H](O)[C@H](O)[C@H]1O	> 5	> 5	> 5	> 5	> 5	27.5	
